# High-throughput results deposited in PubChem BioAssay by several laboratories.
# Most compounds without a hit are left out; they make up all but 2.4% or so of the library.
# PfGluPho inh: PfG6PD (Plasmodium falciparum) enzyme inhibition. inhibition, % at 20 µM. PfGluPho enzyme, NADPH resazurin-diaphorase fluorescence. 0.78% of 350,000 active;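 active = inhibition reaching at least a set limit at 20 µM in the primary screen, cut at about 59% in these data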;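 also: 0% = DMSO wells with substrate and 100% = DMSO wells lacking glucose-6-phosphate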
# APOBEC3G inh: inhibitors of human APOBEC3G DNA deaminase; Q9HC16; recombinant A3G, ssDNA deamination FAM/TAMRA fluorescence; inhibition, % at 20 µM; 0.28% of 330,000 active; AID 493012;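 active = inhibition of at least 40% at 20 µM, with no more than 30% in the related APOBEC3A deaminase screen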;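 also: plate controls were DMSO wells with A3G for no effect and wells lacking A3G enzyme for full effect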
# Target sequence (Q9HC16 whole entry, looked up): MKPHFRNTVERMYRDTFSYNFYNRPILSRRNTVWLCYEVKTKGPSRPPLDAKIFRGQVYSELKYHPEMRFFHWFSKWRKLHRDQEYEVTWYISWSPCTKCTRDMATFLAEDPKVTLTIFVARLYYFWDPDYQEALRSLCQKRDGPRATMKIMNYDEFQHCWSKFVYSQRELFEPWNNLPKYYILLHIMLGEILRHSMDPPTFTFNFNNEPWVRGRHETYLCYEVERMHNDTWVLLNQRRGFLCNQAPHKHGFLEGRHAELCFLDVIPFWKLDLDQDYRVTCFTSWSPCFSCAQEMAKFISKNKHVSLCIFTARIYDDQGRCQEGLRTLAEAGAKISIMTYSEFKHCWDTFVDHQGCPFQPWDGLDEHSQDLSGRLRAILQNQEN
# APOBEC3A inh: human APOBEC3A DNA deaminase inhibition. P31941. recombinant A3A, FAM/TAMRA ssDNA deamination fluorescence. inhibition, % at 20 µM. 0.41% of 330,000 active;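 active = at least 40% inhibition at 20 µM here, with at most 30% in a related deaminase screen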;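 also: plate controls were A3A with DMSO for no effect and wells lacking A3A enzyme for full effect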
# HKDC1 inh: inhibitors of human hexokinase HKDC1; recombinant HKDC1, G6PDH/diaphorase resazurin coupled fluorescence; 0.16% of 340,000 active; inhibition, % at 20 µM;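 active = inhibition above about 35% when tested at 20 µM, limit read from the data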;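 also: plate controls were DMSO wells with enzyme for no effect and DMSO wells lacking enzyme for full effect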
#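 Assay system: in-house recombinant HK5 (HKDC1) enzyme. Input: HKDC1 at 5 µg/mL. Medium: Tris pH 8.0 buffer with MgCl2, Tween-20, BSA, BME. Dosing: single 20 µM dose. Schedule: 90 min reaction incubation at room temperature, dark. Signal: resazurin-to-resorufin fluorescence via G6PDH and diaphorase coupling, 525/613 nm. Controls: DMSO-enzyme wells negative, buffer-substituted wells positive.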
# SUMO HTRF inh: blocks human SUMOylation mediated by UBC9 | P63279 | HTRF SUMOylation assay, SAE1/SAE2 + UBC9, in vitro | inhibition, % at 35 µM | 0.36% of 290,000 active | AID 2006; in the data active = inhibition above about 50%, passing the limit was not always enough
# Target sequence (P63279 whole entry, looked up): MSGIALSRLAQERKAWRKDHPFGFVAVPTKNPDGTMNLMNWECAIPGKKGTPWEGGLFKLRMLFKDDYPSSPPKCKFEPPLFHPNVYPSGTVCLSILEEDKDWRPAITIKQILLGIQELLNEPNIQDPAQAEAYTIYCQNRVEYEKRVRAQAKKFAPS
# M18AAP inhibitor: blocks P. falciparum M18 aspartyl aminopeptidase | recombinant PfM18AAP, H-Glu-NHMec fluorogenic cleavage | inhibition, % at 7.35 µM | 1.2% of 290,000 active;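 active = inhibition above the campaign mean inhibition over all tested compounds plus 3 SD, cut at about 28% in these data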;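 also: 0% = plate median of test compound wells and 100% = 2 mM ZnCl2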
# HKDC1 act conf2: confirmation of human HKDC1 activators; shares compounds with HKDC1 inh; recombinant HKDC1, G6PDH/diaphorase resazurin fluorescence; hits give low values; inhibition, % at 20 µM; 14% of 740 active;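 active = inhibition at or below a set negative limit, negative inhibition meaning the enzyme was activated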
# * marks the source's active call; other numbers are inactive results; x = no result given.
SMILES,PfGluPho inh,APOBEC3G inh,APOBEC3A inh,HKDC1 inh,SUMO HTRF inh,M18AAP inhibitor,HKDC1 act conf2
CC(=O)NC1C(=O)N(CCN2CCOCC2)c2ccc(F)cc21 (stereo unspecified),7.6,1.2,1.9,79.3*,x,22.2,61.1
COC1(NC(=O)c2ccccc2)C(C)=CC(=O)C=C1C,42.8,0.5,-3.2,15.0,9.7,-12.8,x
Cc1cc(NC(=O)CSCCO)no1,0.8,2.3,2.9,-0.4,9.1,1.3,x
CC(C)(C)n1[nH]c2c3c(ccc2c1=O)C(=O)c1ccccc1C3=O,28.6,3.3,5.3,42.4*,-0.2,-1.7,12.0
COc1ccccc1Nc1ccc2c(O)cc(S(=O)(=O)O)cc2c1,31.7,x,x,38.0*,x,x,9.3
Cc1ccc(C2=NNC(=Nc3ccc(F)cc3)SC2)cc1,9.1,x,x,-69.6,-17.1,-17.7,-80.0*
O=C(CCSCCc1ccccn1)Nc1c(F)cc(F)cc1Br,-11.7,-3.2,-0.8,14.9,-0.2,-2.2,x
COc1ccc(NC(=O)CSc2ccc(-c3cccnc3)nn2)c(OC)c1,36.7,-8.2,-1.7,31.8,16.3,-5.9,38.8
CCCc1nc2oc3c(NCc4ccccn4)ncnc3c2c2c1COC(C)(C)C2,51.7,0.0,-1.3,33.7,10.2,3.5,23.1
COc1cc(NC(=O)c2cnc(N)s2)cc(C(=O)Nc2cccc(C(F)(F)F)c2)c1,35.3,2.0,0.3,59.2*,x,x,41.2
Cc1ccc(-n2c(C)nn(Cc3ccc([N+](=O)[O-])cc3)c2=O)cc1,2.0,-0.8,5.2,-7.4,8.7,-2.9,x
COc1ccc(-c2nc3c(C(=O)NCCN(C)C)cccc3c3ccccc23)cc1,47.0,x,x,39.5*,x,x,37.4
Cc1ccc(C)c(NC(=O)CCn2cnnn2)c1,-3.7,0.7,0.0,-3.7,7.2,2.1,x
CCN1CCN(c2cc3c(nn2)Oc2ccccc2N3C)CC1,-9.4,-2.2,-0.4,-43.8,42.9,2.1,-3.6
Cc1cc(N/N=C/c2c[nH]c3ccccc23)c2ccccc2n1,8.9,-5.8,-0.9,-6.2,6.1,2.7,x
O=C(O)CCC(=O)N1CCN(Cc2ccc3c(c2)OCO3)CC1,-2.7,-4.9,-7.7,-5.2,18.3,-4.4,x
N#C/C(=C(/O)CCl)c1nc2c(s1)CCc1ccccc1-2,41.2,20.2,-2.5,43.5*,31.8,-5.9,46.1
CC(=O)c1c(C)[nH]c(C2=NNC(=NC(C)(C)C)SC2)c1C,7.9,-9.2,-5.3,-14.6,-9.2,6.5,x
O=C(CCNC(=O)c1ccc([N+](=O)[O-])cc1)NCCC1=CCCCC1,5.2,-6.7,-0.3,35.0*,x,x,-26.0
COc1ccccc1N1CCN(CCCCN2C(=O)c3ccccc3C2=O)CC1,4.0,-3.9,2.4,-8.7,x,x,x
Fc1ccccc1/C=N/n1c(COc2ccccc2)n[nH]c1=S,24.6,12.7,-0.7,-1.4,1.5,20.7,x
O=C(Nc1ccccc1)N1CCCC1,-1.9,-2.0,0.3,7.2,-15.7,-3.8,x
Fc1ccc(-c2csc(-c3cccnc3)n2)cc1F,4.5,-8.6,-3.8,1.1,-4.0,4.4,x
COc1ccc2cc(/C=N/NC(=O)c3c(Cl)cnn3C)c(Cl)nc2c1,-4.7,-2.6,-0.8,-74.9,10.0,-8.0,-13.0
O=C(CN1C(=O)CC(c2ccco2)Sc2ccccc21)Nc1ccccc1F (stereo unspecified),13.0,-4.5,3.9,11.4,7.6,-2.4,x
SMILES,PfGluPho inh,APOBEC3G inh,APOBEC3A inh,HKDC1 inh,SUMO HTRF inh,M18AAP inhibitor,HKDC1 act conf2
CC(=O)Oc1cccc2c1C(=O)C1CC=CC(OC(C)=O)C1C2=O (stereo unspecified),-372.7,x,x,-44.5,x,x,-65.8*
COc1ccccc1C(=O)NC(=O)COc1ccc([N+](=O)[O-])cc1,0.8,-3.1,2.3,2.7,x,x,x
O=C1C=CC(=O)c2c(O)c(CO)c(CO)c(O)c21,33.3,x,x,48.5*,x,x,39.3
CCCC(=O)N1CCN(Cc2ccc3c(c2)OCO3)CC1,-24.8,-5.1,-2.8,-56.9,5.1,5.1,-3.1
Cn1c(=O)cc(N2CCCCC2)[nH]c1=O,-11.4,-5.2,-6.6,-6.2,3.0,1.1,x
COc1cc(NS(=O)(=O)c2ccc(NC(=O)c3ccc(F)cc3)cc2)ncn1,-5.2,10.7,-2.1,-58.8,1.4,11.5,-33.3
O=C(NC(=S)Nc1nc(-c2ccc(Br)cc2)cs1)c1cccnc1,-9.0,-0.7,2.9,-12.5,45.4,-3.4,x
COc1ccc(C2C=C(c3ccc(C)cc3)Nc3ncnn32)cc1 (stereo unspecified),1.9,x,x,12.4,14.7,16.4,x
COc1ccccc1Nc1nnc(SCC(=O)N2CCCC2=O)s1,-10.3,0.2,0.3,13.0,2.5,-4.5,x
O=C(O)c1cccc2cccc(-c3c4ccc(=O)c(O)c-4oc4c(O)c(O)ccc34)c12,50.7,x,x,69.5*,x,x,35.9
O=C1C(Cl)=C(N2CCCCC2)C(=O)C(Cl)=C1c1cnc(N2CCCCC2)s1,87.6*,39.2,53.5,70.0*,58.6*,20.8,49.4
CCOC(=O)c1ccc(NC(=O)CSc2n[nH]c(-c3ccncc3)n2)cc1,22.7,5.3,34.1,39.6*,-0.5,12.5,50.3
O=C(Nc1ccc(N2CCCCC2)cc1)C1CCCN1S(=O)(=O)c1ccc(F)cc1 (stereo unspecified),18.0,-5.1,-3.7,-0.7,x,x,x
CC(=NNC(=S)N1CC2CCC(CC2)C1)c1cccc(C)n1,12.8,x,x,-46.5,x,x,-51.9*
O=C(NCc1ccncc1)C(=O)N/N=C/c1ccccc1OCc1ccccc1,-2.2,-6.5,4.2,-4.5,26.4,6.4,x
O=C(NC1CC1)c1ccc2c(c1)N(Cc1ccccc1)CCS2,12.9,-7.6,-3.5,-1.3,31.2,2.5,x
CN(C(=O)c1ccc(NC(=O)Cc2cccc(NC(=O)C3CCCN(C(=O)C4CCCCC4)C3)c2)cc1)C1CCCC1 (stereo unspecified),-7.8,-2.9,-3.0,-4.1,x,x,x
CCC(C(=O)Nc1ccon1)c1ccccc1 (stereo unspecified),-9.5,-0.4,0.4,-1.1,6.6,11.5,x
CC(=O)NC1C(=O)N(CCN2CCOCC2)c2ccc(C)cc21 (stereo unspecified),17.1,x,x,85.7*,81.4*,48.4*,69.7
Cc1cc(C(=O)NNC(=O)Nc2ccccc2)no1,0.3,-0.4,0.5,-0.6,24.2,-7.9,x
CC(=O)Nc1ccc(-c2cn3cc(C)ccc3n2)cc1,10.4,-6.1,-4.3,-4.5,9.6,-0.6,x
N#CC1=C(N)C(C#N)(C#N)[C@H](c2c(F)cccc2F)[C@H]2CC3(CC=C12)OCCO3,-2.3,-6.8,0.4,11.0,13.0,10.2,x
